In brackets after ≈: the same amount, converted by molar mass. Activity calls are given as the source filed them. The calls are words filed in the database; no cut-off is given here.
Legend:
[1] = Apparent permeability from apical to basolateral membrane in MDCK-MDR1 cells; type: ADME, cell-based, Canis lupus familiaris; conditions: dog
How it was run: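 Apical-to-basolateral apparent permeability (×10⁻⁶ cm/s) measured across MDR1-MDCK cell monolayers.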

[2] = Ratio of drug level in brain to plasma of transgenic J20 mouse overexpressing human APP at 50 mg/kg, po administered via gavage for 3 consecutive days and measured after 4 hrs post last dose on day 3 by HPLC-MS/MS analysis; type: ADME, organism-based; conditions: 72 h, time 3 day
How it was run: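 Female J20 mice, 5–6 months old (n=5/dose), dosed by oral gavage once daily for 3 days in 5% NMP/95% PEG300 vehicle. Sacrificed 4 h after the day-3 dose. Plasma and brain drug levels measured by LC-MS/MS (LLOQ 1 ng/mL plasma, 5 ng/g brain). Ratio = brain level/plasma level.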

[3] = In vivo modulation of gamma secretase in transgenic J20 mouse overexpressing human APP assessed as reduction in plasma amyloid beta38 level at 50 mg/kg, po administered via gavage for 3 consecutive days and measured after 4 hrs post last dose on day 3 by meso scale discovery relative to control; type: functional; set-up: scale not given: the % may be the effect or the level left; conditions: time 3 day
How it was run: (§1)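 Female J20 mice, 5–6 months old (n=5/dose), dosed orally at 25, 50 or 100 mg/kg or with vehicle (5% NMP/95% PEG300) for 3 consecutive days. Plasma was taken 4 h after the final dose. Aβ38/40/42 measured by Meso Scale multiplex immunoassay, with % reduction relative to vehicle. Mean ± SEM, ANOVA.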

[4] = target: Cytochrome P450 2C19 (Homo sapiens, UniProt P33261); assay: Inhibition of recombinant CYP2C19 (unknown origin) by fluorescence-based assay; type: ADME
Cytochrome P450 2C19, sequence (P33261 whole entry, canonical isoform): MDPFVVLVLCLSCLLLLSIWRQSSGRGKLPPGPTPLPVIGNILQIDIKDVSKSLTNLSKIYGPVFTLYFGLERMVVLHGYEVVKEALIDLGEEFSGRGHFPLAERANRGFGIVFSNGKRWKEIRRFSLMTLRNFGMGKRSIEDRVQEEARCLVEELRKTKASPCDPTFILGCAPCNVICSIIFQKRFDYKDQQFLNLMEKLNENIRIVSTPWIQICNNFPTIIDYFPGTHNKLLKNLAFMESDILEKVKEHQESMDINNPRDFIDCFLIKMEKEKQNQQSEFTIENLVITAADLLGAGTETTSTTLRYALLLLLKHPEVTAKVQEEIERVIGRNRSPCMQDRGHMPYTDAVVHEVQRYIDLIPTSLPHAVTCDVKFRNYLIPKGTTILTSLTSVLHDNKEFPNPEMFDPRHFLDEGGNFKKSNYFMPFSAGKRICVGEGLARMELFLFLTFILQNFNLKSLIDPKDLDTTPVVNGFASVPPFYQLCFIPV
How it was run: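 Recombinant CYP isoforms (five tested) screened for inhibition in fluorescence-based assays; IC50 in μM.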

[5] = In vivo modulation of gamma secretase in transgenic J20 mouse overexpressing human APP assessed as reduction in plasma amyloid beta42 level at 50 mg/kg, po administered via gavage for 3 consecutive days and measured after 4 hrs post last dose on day 3 by meso scale discovery relative to control; type: functional; set-up: scale not given: the % may be the effect or the level left; conditions: time 3 day; how it was run: as §1
[6] = Metabolic stability in rat liver microsomes assessed as parent compound remaining at 1 uM incubated for 30 mins; type: ADME, Microsome; conditions: 0.5 h
How it was run: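 Test compound at 1 μM incubated 30 min with human, rat or mouse liver microsomes (1 mg/mL); parent remaining expressed as %.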

[7] = In vivo modulation of gamma secretase in transgenic J20 mouse overexpressing human APP assessed as reduction in plasma amyloid beta42 level at 100 mg/kg, po administered via gavage for 3 consecutive days and measured after 4 hrs post last dose on day 3 by meso scale discovery relative to control; type: functional; set-up: scale not given: the % may be the effect or the level left; conditions: time 3 day
How it was run: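 Female J20 mice, 5–6 months old (n=5/dose), given vehicle (5% NMP/95% PEG300) or test article at 25, 50 or 100 mg/kg by oral gavage daily for 3 days. Sacrificed 4 h after final dose; plasma Aβ38/40/42 quantified by Meso Scale multiplex (SECTOR Imager 6000). Percent reduction versus vehicle; mean ± SEM, ANOVA.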

[8] = In vivo modulation of gamma secretase in transgenic J20 mouse overexpressing human APP assessed as reduction in plasma amyloid beta42 level at 25 mg/kg, po administered via gavage for 3 consecutive days and measured after 4 hrs post last dose on day 3 by meso scale discovery relative to control; type: functional; set-up: scale not given: the % may be the effect or the level left; conditions: time 3 day; how it was run: as §1
[9] = Drug level in plasma of transgenic J20 mouse overexpressing human APP at 25 mg/kg, po administered via gavage for 3 consecutive days and measured after 4 hrs post last dose on day 3 by HPLC-MS/MS analysis; type: ADME, organism-based; conditions: time 3 day
How it was run: (§2)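 Female J20 mice, 5–6 months old, given 25, 50 or 100 mg/kg orally (5% NMP/95% PEG300) daily for 3 days, n=5/dose. Plasma and brain taken 4 h after the final dose and analysed by LC-MS/MS. LLOQ was 1 ng/mL in plasma and 5 ng/g in brain.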

[10] = target: Gamma-secretase (Homo sapiens) (UniProt Q96BI3+Q9NZ42+Q8WW43+P49768+Q92542+P49810); assay: Modulation of gamma secretase in human SH-SY5Y cells overexpressing wild type APP751 assessed as effect on total amyloid beta level by meso scale discovery; type: cell-based
How it was run: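 SHSY5Y cells stably overexpressing wild-type human APP751 treated with the compound over a concentration range. Aβ38, Aβ40, Aβ42 and total Aβ in the medium measured by MSD triplex immunoassay (4G8 detection, 2 h at room temperature). Concentrations back-fitted from standard curves.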

[11] = Drug level in plasma of transgenic J20 mouse overexpressing human APP at 50 mg/kg, po administered via gavage for 3 consecutive days and measured after 4 hrs post last dose on day 3 by HPLC-MS/MS analysis; type: ADME, organism-based; conditions: time 3 day; how it was run: as §2
[12] = AUC infinity in CD-1 mouse at 1 mg/kg, iv administered as single dose measured up to 24 hrs; type: ADME, organism-based; set-up: route intravenous, dose 1 mg/kg, time <=24; conditions: in vivo
How it was run: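 Male CD-1 mice, 6–8 weeks old, single dose by tail vein (1 mg/kg, 3% NMP/45% PEG300/12% ethanol/40% water) or oral gavage (5 mg/kg, 5% NMP/95% PEG300). Retro-orbital plasma sampled 0.083 (iv only) to 24 h, n=3/timepoint, and analysed by HPLC/MS/MS. Non-compartmental analysis. Half-life taken from the terminal phase using ≥3 non-zero points after Tmax.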

[13] = Kinetic aqueous solubility of the compound in pH 7.4 PBS buffer by UV/Visible absorbance analysis; type: physicochemical; conditions: read-out: Kinetic_solubility
How it was run: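 Kinetic solubility determined in PBS at pH 7.4 by UV/Vis absorbance, reported in μM.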

[14] = In vivo modulation of gamma secretase in transgenic J20 mouse overexpressing human APP assessed as reduction in plasma amyloid beta40 level at 25 mg/kg, po administered via gavage for 3 consecutive days and measured after 4 hrs post last dose on day 3 by meso scale discovery relative to control; type: functional; set-up: scale not given: the % may be the effect or the level left; conditions: time 3 day; how it was run: as §1
[15] = Ratio of drug concentration in CD-1 mouse brain to plasma at 5 mg/kg, po measured after 1 hr; type: ADME, organism-based
How it was run: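 Male CD-1 mice dosed once iv (1 mg/kg) or by oral gavage (5 mg/kg). Brain and plasma collected 1 h post dose (n=3/timepoint). Drug levels by HPLC/MS/MS; brain/plasma ratio calculated from these levels.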

[16] = Tmax in CD-1 mouse at 5 mg/kg, po administered as single dose measured up to 24 hrs; type: ADME, organism-based; conditions: in vivo
How it was run: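 Male CD-1 mice, 6–8 weeks old, single oral gavage dose in 5% NMP/95% PEG300. Plasma (K3EDTA, retro-orbital, under isoflurane) taken at 0.25, 0.5, 1, 2, 4, 8 and 24 h, n=3/timepoint, analysed by HPLC/MS/MS. Non-compartmental extravascular analysis (Model 200); Tmax taken directly from the data.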

[17] = Volume of distribution at steady state in CD-1 mouse at 1 mg/kg, iv administered as single dose measured up to 24 hrs; type: ADME, organism-based; conditions: in vivo
How it was run: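 Male CD-1 mice, 6–8 weeks old, single tail-vein dose in 3% NMP/45% PEG300/12% ethanol/40% sterile water. Retro-orbital plasma (K3EDTA) taken at 0.083, 0.25, 0.5, 1, 2, 4, 8 and 24 h, n=3/timepoint, analysed by HPLC/MS/MS. Non-compartmental analysis (Model 201, uniform weighting); Tmax read directly from the data.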

[18] = Drug level in brain of transgenic J20 mouse overexpressing human APP at 50 mg/kg, po administered via gavage for 3 consecutive days and measured after 4 hrs post last dose on day 3 by HPLC-MS/MS analysis; type: ADME, organism-based; conditions: time 3 day, read-out: Ct; how it was run: as §2

| Compound | Papp [1] | BPR [2] | Activity [3] | IC50 [4] | Activity [5] | Stabilty [6] | Activity [7] | Activity [8] | concentration at 72 h [9] | Activity [10] | concentration at 72 h [11] | AUC [12] | solubility kinetic [13] | Activity [14] | BPR [15] | Tmax [16] | Vdss [17] | concentration at 72 h [18] |
| --- | --- | --- | --- | --- | --- | --- | --- | --- | --- | --- | --- | --- | --- | --- | --- | --- | --- | --- |
| CCn1nc2c(c1Nc1nc(-c3ccc(-n4cnc(C)c4)c(OC)n3)cs1)CCC2 | 29.6 10^-6 cm/s | 0.38 | 27% | > 100 µM | 40% | 67% | 76% | 29% | 86 ng/mL | inactive | 223 ng/mL | 383 ng·h/mL | 7.8 µM (≈ 3.29 µg/mL) | 19% | 0.4 | 15 min | 2.234 L/kg | 83 ng/g |
| COc1nc(-c2csc(Nc3c4c(nn3CCF)CCCC4)n2)ccc1-n1cnc(C)c1 | 32.6 10^-6 cm/s | 0.42 | 33% | 4.6 µM | 48% | 100% | 55% | 18% | 72 ng/mL | inactive | 639 ng/mL | 288 ng·h/mL | 15 µM (≈ 6.8 µg/mL) | 11% | 0.68 | 60 min | 2.826 L/kg | 282 ng/g |

Source: ChEMBL document CHEMBL4699542, “Design and synthesis of novel methoxypyridine-derived gamma-secretase modulators” (Bioorg Med Chem, 2020)
